Assay results reported in ChEMBL document CHEMBL1141164, “Design and synthesis of a series of melamine-based nitroheterocycles with activity against Trypanosomatid parasites” (J Med Chem, 2005).
Where “and” joins values, the source holds several entries; their conditions need not be identical. Identical values can stand only once.

Legend:
[1] = system: Trypanosoma brucei rhodesiense; assay: Inhibitory concentration in vitro against blood stream Trypanosoma brucei rhodesiense incubated for 72 hr at 37 degree C; type: functional, organism-based
Method in brief: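 T. b. rhodesiense STIB900 trypomastigotes, a 1982 human isolate from Tanzania, grown in minimum essential medium with 2-mercaptoethanol and 15% heat-inactivated horse serum. Drug dilutions 90 to 0.123 μg/mL, 72 h at 37 °C, 5% CO2.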

Trypanosoma cruzi [2] = assay: In vitro inhibitory concentration against intracellular amastigotes of Trypanosoma cruzi in rat skeletal myoblasts incubated for 37 degree C for 4 days; type: functional, organism-based; settings: 96 h
Method in brief: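 L-6 myoblasts seeded at 2000 cells/well in RPMI 1640 with 10% FBS and 2 mM L-glutamine. After 24 h, 5000 T. cruzi Tulahuen C2C4 (LacZ) trypomastigotes added with serial drug dilution. Incubated 4 days at 37 °C in 5% CO2, then CPRG/Nonidet added.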

[3] = molecular target: T1, Nucleoside transporter 2 (Trypanosoma brucei brucei) (UniProt Q9U763); assay: In vitro inhibitory concentration against P2 aminopurine transporter of Trypanosoma brucei brucei 427 adenosine (0.5 uM) uptake in presence of 1 mM inosine
T1 sequence (whole entry): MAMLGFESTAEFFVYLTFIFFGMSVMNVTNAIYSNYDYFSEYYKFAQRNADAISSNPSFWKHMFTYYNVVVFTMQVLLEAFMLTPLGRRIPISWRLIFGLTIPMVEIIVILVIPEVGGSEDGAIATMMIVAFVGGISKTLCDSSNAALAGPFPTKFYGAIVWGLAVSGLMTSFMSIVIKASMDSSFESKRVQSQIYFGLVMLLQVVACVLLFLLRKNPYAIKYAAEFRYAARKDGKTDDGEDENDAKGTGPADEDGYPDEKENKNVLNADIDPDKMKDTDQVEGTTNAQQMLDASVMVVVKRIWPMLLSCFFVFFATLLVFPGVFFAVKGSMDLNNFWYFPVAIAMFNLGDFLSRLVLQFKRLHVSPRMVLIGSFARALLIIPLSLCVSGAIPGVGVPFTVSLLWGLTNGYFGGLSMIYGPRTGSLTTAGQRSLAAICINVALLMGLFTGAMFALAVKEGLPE
Method in brief: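 Blood-purified T. b. brucei 427 held on ice in Carter's buffered saline. Uptake of radiolabeled adenosine fixed at 0.5 μM via P2, measured with 1 mM inosine present to block P1, by centrifugation through oil over a range of inhibitor concentrations. IC50 obtained by plotting inhibition against inhibitor concentration.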

L6 = assay: Concentration causing cytotoxicity to 50% of L-6 rat skeletal myoblasts; type: functional, cell-based
Method in brief: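 L-6 rat skeletal myoblasts run in the same Alamar Blue assay as the trypanosome screen. Serial dilutions spanning 90 to 0.123 μg/mL, 72 h at 37 °C under 5% CO2, then Alamar Blue for a further 2–4 h. Fluorescence read at ex 536/em 588 nm and expressed as % of control to give IC50.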

Mus musculus [4] = assay: In vivo antitrypanosomal activity at a dose of 4*20 mg/kg, i.p., in mice infected with Trypanosoma brucei rhodesiense STIB 900 strain, measured as survival days (control 6.5 days); type: functional
Mus musculus [5] = assay: In vivo antitrypanosomal activity at a dose of 4*20 mg/kg, i.p., in mice infected with Trypanosoma brucei rhodesiense STIB 900 strain; 1/4; type: functional
Trypanosoma cruzi [6] = assay: In vivo activity at a dose of 25 mg/kg, i.p., for 5 doses in rodent model with Trypanosoma cruzi, measured as survival days (control 13 days); settings: route intraperitoneal
Leishmania donovani [7] = assay: Inhibitory concentration in vitro against intracellular amastigotes of Leishmania donovani in mouse peritoneal macrophages incubated for 96 hr at 27 degree C
[8] = system: Trypanosoma brucei brucei; assay: In vitro inhibitory concentration against blood stream Trypanosoma brucei brucei AT1 knockout mutant with a non functional P2 transporter incubated for 72 h at 37 degree C; type: organism-based
Method in brief: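 Bloodstream T. b. brucei trypomastigotes, wild type or P2 transporter knockout (TbAT1-/-), were tested side by side. Viability was read by Alamar Blue fluorescence and IC50 values were determined.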

[9] = system: Trypanosoma brucei brucei; assay: In vitro inhibitory concentration against blood stream Trypanosoma brucei brucei AT1 wild type incubated for 72 h at 37 degree C; type: functional, organism-based
Method in brief: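 Wild-type T. b. brucei trypomastigotes, tested alongside the P2 knockout (TbAT1-/-). Alamar Blue viability assay used to derive IC50 values.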

Trypanosoma brucei [10] = assay: Inhibitory concentration against RAD51-/- mutant Trypanosoma brucei
Trypanosoma brucei [11] = assay: Inhibitory concentration against wild-type (427) Trypanosoma brucei; type: functional, organism-based
Mus musculus [12] = assay: In vivo antitrypanosomal activity at a dose of 4*20 mg/kg, i.p., in mice infected with Trypanosoma brucei brucei STIB 795 strain; 4/4; type: functional
Mus musculus [13] = assay: In vivo antitrypanosomal activity at a dose of 4*20 mg/kg, i.p., in mice infected with Trypanosoma brucei brucei STIB 795 strain, measured as survival days (control 7 days); type: functional
Mus musculus [14] = assay: In vivo antitrypanosomal activity at a dose of 4*20 mg/kg, i.p., in mice infected with Trypanosoma brucei brucei STIB 795 strain; 0/4; type: functional
Leishmania donovani [15] = assay: Inhibitory concentration in vitro against intracellular amastigotes of Leishmania donovani in mouse peritoneal macrophages incubated for 96 hr at […]; tox is toxic to macrophages
Mus musculus [16] = assay: In vivo antitrypanosomal activity at a dose of 4*20 mg/kg, i.p., in mice infected with Trypanosoma brucei rhodesiense STIB 900 strain; 0/4; type: functional
Trypanosoma cruzi [17] = assay: In vivo activity at a dose of 15 mg/kg, i.p., for 5 doses in rodent model with Trypanosoma cruzi, measured as survival days (control 13 days); settings: route intraperitoneal
Mus musculus [18] = assay: In vivo antitrypanosomal activity at a dose of 4*20 mg/kg, i.p., in mice infected with Trypanosoma brucei rhodesiense STIB 900 strain, measured as survival days (control 7 days); type: functional
Mus musculus [19] = assay: In vivo antitrypanosomal activity at a dose of 4*1 mg/kg, i.p., in mice infected with Trypanosoma brucei rhodesiense STIB 900 strain, measured as survival days (control 7 days); ND is not determined; type: functional
Mus musculus [20] = assay: In vivo antitrypanosomal activity at a dose of 4*1 mg/kg, i.p., in mice infected with Trypanosoma brucei brucei STIB 795 strain, measured as survival days (control 7 days); type: functional
Mus musculus [21] = assay: In vivo antitrypanosomal activity at a dose of 4*1 mg/kg, i.p., in mice infected with Trypanosoma brucei rhodesiense STIB 900 strain, measured as cured/infected; 0/4; type: functional
Mus musculus [22] = assay: In vivo antitrypanosomal activity at a dose of 4*8 mg/kg, i.p., in mice infected with Trypanosoma brucei rhodesiense STIB 900 strain, measured as survival days (control 7 days); ND is not determined; type: functional
Mus musculus [23] = assay: In vivo antitrypanosomal activity at a dose of 4*8 mg/kg, i.p., in mice infected with Trypanosoma brucei rhodesiense STIB 900 strain, measured as cured/infected; 4/4; type: functional
Mus musculus [24] = assay: In vivo antitrypanosomal activity at a dose of 4*1 mg/kg, i.p., in mice infected with Trypanosoma brucei brucei STIB 795 strain; 2/4; type: functional
Trypanosoma cruzi [25] = assay: In vivo percent inhibition of compound at a dose of 45 mg/kg, p.o., for 5 doses in rodent model with Trypanosoma cruzi [ND = not determined]; settings: po
Trypanosoma cruzi [26] = assay: In vivo activity at a dose of 45 mg/kg, p.o., for 5 doses in rodent model with Trypanosoma cruzi, measured as survival days (control 13 days); settings: route oral
Mus musculus [27] = assay: In vivo antitrypanosomal activity at a dose of 4*20 mg/kg, i.p., in mice infected with Trypanosoma brucei rhodesiense STIB 900 strain, measured as survival days (control 7 days); ND is not determined; type: functional
Mus musculus [28] = assay: In vivo antitrypanosomal activity at a dose of 4*5 mg/kg, i.p., in mice infected with Trypanosoma brucei brucei STIB 795 strain; 4/4; type: functional
Mus musculus [29] = assay: In vivo antitrypanosomal activity at a dose of 4*20 mg/kg, i.p., in mice infected with Trypanosoma brucei rhodesiense STIB 900 strain, measured as cured/infected; 0/4; type: functional
Mus musculus [30] = assay: In vivo antitrypanosomal activity at a dose of 4*5 mg/kg, i.p., in mice infected with Trypanosoma brucei brucei STIB 795 strain, measured as survival days (control 7 days); type: functional

| Compound | IC50 [1] [µM] | IC50 (Trypanosoma cruzi [2]) [µM] | IC50 [3] [µM] | IC50 (L6) [µM] | IC50 [8] [µM] | IC50 [9] [µM] | IC50 (Leishmania donovani [15]) | further results |
| --- | --- | --- | --- | --- | --- | --- | --- | --- |
| N#Cc1ccc(/C=N/Nc2nc(N)nc(N)n2)o1 | 46.3 | 122 |  |  |  |  |  |  |
| Nc1nc(N)nc(N/N=C/c2ccc([N+](=O)[O-])o2)n1 | 0.025 | 2.1 | 22.9 | 183 | 0.38 | 0.23 |  | Survival (Mus musculus [4]): 35.25 days; Cured/Infected (Mus musculus [5]): 1; Survival (Trypanosoma cruzi [6]): 13 days; IC50 (Leishmania donovani [7]): > 12.5 µM; IC50 (Trypanosoma brucei [10]): 0.1 µM; IC50 (Trypanosoma brucei [11]): 0.08 µM; IC50 (Trypanosoma brucei [11]; Trypanosoma brucei): 0.08 µM; Cured/Infected (Mus musculus [12]): 4; Survival (Mus musculus [13]): >60 days |
| CNc1nc(NC)nc(N/N=C/c2ccc([N+](=O)[O-])o2)n1 | 0.01 | 0.24 |  | 44.1 |  |  |  | IC50 (Leishmania donovani [7]): 3.14 µM; Cured/Infected (Mus musculus [14]): 0; Survival (Mus musculus [13]): 5.25 days |
| Nc1nc(N)nc(N/N=C/c2ccc([N+](=O)[O-])cc2)n1 | 29.9 | 91.5 |  |  |  | > 75 |  |  |
| O=[N+]([O-])c1ccc(/C=N/O)o1 [NIFUROXIME] | 0.68 |  | 300 | 40 | 1.26 | 1.18 | Toxic |  |
| Nc1nc(N)nc(N/N=C/c2ccc([N+](=O)[O-])s2)n1 | 0.24 | 2.6 | 1.9 | 11.8 | 1.52 | 0.85 | Toxic |  |
| NNc1nc(N)nc(N)n1 |  |  | 11.9 |  | > 200 | > 200 |  |  |
| Nc1nc(N)nc(N/N=C/c2ccccc2[N+](=O)[O-])n1 | 36.5 | 328 |  |  |  | > 75 |  |  |
| CN(C)c1nc(N/N=C/c2ccc([N+](=O)[O-])o2)nc(N(C)C)n1 | 0.003 | 0.38 | 129 | 18.7 | 0.3 | 0.2 | Toxic | Cured/Infected (Mus musculus [16]): 0; Survival (Trypanosoma cruzi [17]): 12.8 days; Survival (Mus musculus [18]): 7.25 days |
| Nc1nc(N)nc(N/N=C/c2ccco2)n1 | 12.9 | > 400 | 15.9 | > 400 | 29.3 | 16.5 | Toxic |  |
| Nc1nc(N)nc(Nc2ccc([As]3SCC(CO)S3)cc2)n1 (stereo not given) [MELARSOPROL] | 0.006 | 0.006 | 1.2 |  | 0.12 | 0.053 |  | Survival (Mus musculus [19]): 21.25 days; Survival (Mus musculus [20]): >60 days; Cured/Infected (Mus musculus [21]): 0; IC50 (Leishmania donovani [7]): 7.8 µM; Survival (Mus musculus [22]): >60 days; Cured/Infected (Mus musculus [23]): 4; Cured/Infected (Mus musculus [24]): 2 |
| N/N=C/c1ccc([N+](=O)[O-])o1 | 2.3 |  | 404 | 20 | 13.5 | 23.5 | Toxic |  |
| O=C(Cn1ccnc1[N+](=O)[O-])NCc1ccccc1 [BENZNIDAZOLE] |  |  |  |  |  |  |  | inhibition in vivo at 45 mg/kg (Trypanosoma cruzi [25]): 100%; IC50 (Trypanosoma brucei [10]): 114 µM; Survival (Trypanosoma cruzi [26]): >30 days; IC50 (Trypanosoma brucei [11]; Trypanosoma brucei): 116 µM |
| Nc1nc(N)nc(N/N=C/c2cccc([N+](=O)[O-])c2)n1 | 52.9 | 328 |  |  |  | > 75 |  |  |
| N=C(N)c1ccc(OCCCCCOc2ccc(C(=N)N)cc2)cc1 [PENTAMIDINE] |  |  |  |  |  |  |  | Survival (Mus musculus [27]): 42.75 days; Cured/Infected (Mus musculus [28]): 4; Cured/Infected (Mus musculus [29]): 0; Survival (Mus musculus [30]): >60 days |
| Nc1nc(N)nc(N/N=C/c2cccs2)n1 | 10.2 | 85.8 | 4.9 | 78.2 | 170 | 89 | Toxic |  |
| CC1CS(=O)(=O)CCN1/N=C/c1ccc([N+](=O)[O-])o1 (stereo not given) [NIFURTIMOX] | 1.5 | 1.5 |  | 68 |  | 5.6 |  | IC50 (Leishmania donovani [7]): 68 µM; IC50 (Trypanosoma brucei [10]): 4.3 µM; IC50 (Trypanosoma brucei [11]): 4.1 µM and 11.4 µM |
